According to ChEMBL document CHEMBL1759963, “Synthesis and biological evaluation of 4-styrylcoumarin derivatives as inhibitors of TNF-α and IL-6 with anti-tubercular activity” (2011):

How the values were obtained:
Format in all cases: functional
[1] = test system: THP-1; test: Antiinflammatory activity in human THP1 cells assessed as inhibition of LPS-induced TNFalpha production at 10 uM after 24 hrs by ELISA; details: THP-1, 24 h
In short: (§1)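 THP-1 cells grown in RPMI 1640 with 10% FBS, penicillin and streptomycin, then differentiated with PMA. Test compound or vehicle (0.5% DMSO) added and preincubated 30 min at 37 °C. LPS (E. coli 0127:B8) then added and cells incubated 24 h at 37 °C, 5% CO2. Supernatant TNF-α and IL-6 measured by ELISA. Cytotoxicity checked in parallel by CCK-8. Percent inhibition versus control.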

[2] = test system: Mycobacterium tuberculosis; test: Antitubercular activity against Mycobacterium tuberculosis H37Rv ATCC 27294 at 6.25 ug/ml by microplate alamar blue assay
In short: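 Primary screen against M. tuberculosis H37Rv (ATCC 27294) in BACTEC 12B medium by microplate Alamar Blue assay. Tested at 6.25 µg/mL or molar equivalent of the highest-MW compound in the congener series. Fluorescent compounds instead tested in the BACTEC 460 radiometric system.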

[3] = test system: THP-1; test: Antiinflammatory activity in human THP1 cells assessed as inhibition of LPS-induced IL6 production at 10 uM after 24 hrs by ELISA; details: THP-1, 24 h; in short: as §1

For `N#Cc1c(/C=C/c2ccccc2)c2cc(Cl)ccc2oc1=O`, the inhibition at 10 µM [1] was 32%, the inhibition at 6.25 µg/mL [2] was 55% and the inhibition at 10 µM [3] was 87%.

In the case of `N#Cc1c(/C=C/c2ccc(F)cc2)c2cc(Cl)ccc2oc1=O`, the inhibition at 10 µM [1] is reported as 0% and the inhibition at 10 µM [3] is reported as 61%.

For `N#Cc1c(/C=C/c2ccccc2Cl)c2cc(Cl)ccc2oc1=O`, the inhibition at 10 µM [1] was 0% and the inhibition at 10 µM [3] was 19%.

`N#Cc1c(/C=C/c2cccc(Cl)c2)c2cc(Cl)ccc2oc1=O` gave an inhibition at 10 µM [1] of 0%, an inhibition at 6.25 µg/mL [2] of 69% and an inhibition at 10 µM [3] of 21%.

With `N#Cc1c(/C=C/c2ccc(Cl)cc2)c2cc(Cl)ccc2oc1=O` the inhibition at 10 µM [1] was 0% and the inhibition at 10 µM [3] was 4%.

Molecule `N#Cc1c(/C=C/c2cccc(Br)c2)c2cc(Cl)ccc2oc1=O` has an inhibition at 10 µM [1] of 0%, an inhibition at 6.25 µg/mL [2] of 23% and an inhibition at 10 µM [3] of 2%.

For `N#Cc1c(/C=C/c2ccccc2[N+](=O)[O-])c2cc(Cl)ccc2oc1=O`, the inhibition at 10 µM [1] was 0%, the inhibition at 6.25 µg/mL [2] was 11% and the inhibition at 10 µM [3] was 14%.

`N#Cc1c(/C=C/c2cccc([N+](=O)[O-])c2)c2cc(Cl)ccc2oc1=O` gave an inhibition at 10 µM [1] of 0%, an inhibition at 6.25 µg/mL [2] of 69% and an inhibition at 10 µM [3] of 72%.

In the case of `N#Cc1c(/C=C/c2cccc(O)c2)c2cc(Cl)ccc2oc1=O`, the inhibition at 10 µM [1] is reported as 23% and the inhibition at 10 µM [3] is reported as 39%.

Work on `N#Cc1c(/C=C/c2ccc(O)cc2)c2cc(Cl)ccc2oc1=O` yielded an inhibition at 10 µM [1] of 0% and an inhibition at 10 µM [3] of 73%.

With `COc1ccccc1/C=C/c1c(C#N)c(=O)oc2ccc(Cl)cc12` the inhibition at 10 µM [1] was 19%, the inhibition at 6.25 µg/mL [2] was 24% and the inhibition at 10 µM [3] was 17%.

`COc1ccc(/C=C/c2c(C#N)c(=O)oc3ccc(Cl)cc23)cc1` showed an inhibition at 6.25 µg/mL [2] of 33%.

Molecule `COc1ccc(/C=C/c2c(C#N)c(=O)oc3ccc(Cl)cc23)cc1OC` has an inhibition at 10 µM [1] of 0%, an inhibition at 6.25 µg/mL [2] of 63% and an inhibition at 10 µM [3] of 40%.

Molecule `COc1cc(/C=C/c2c(C#N)c(=O)oc3ccc(Cl)cc23)cc(OC)c1OC` has an inhibition at 10 µM [1] of 38%, an inhibition at 6.25 µg/mL [2] of 87% and an inhibition at 10 µM [3] of 8%.

Molecule `N#Cc1c(/C=C/c2cccc(Oc3ccccc3)c2)c2cc(Cl)ccc2oc1=O` has an inhibition at 10 µM [1] of 0%, an inhibition at 6.25 µg/mL [2] of 72% and an inhibition at 10 µM [3] of 11%.

Work on `CSc1ccc(/C=C/c2c(C#N)c(=O)oc3ccc(Cl)cc23)cc1` yielded an inhibition at 10 µM [1] of 0% and an inhibition at 10 µM [3] of 15%.

Molecule `C=Cc1ccccc1/C=C/c1c(C#N)c(=O)oc2ccc(Cl)cc12` has an inhibition at 10 µM [1] of 52% and an inhibition at 10 µM [3] of 0%.

With `N#Cc1c(/C=C/c2c3ccccc3cc3ccccc23)c2cc(Cl)ccc2oc1=O` the inhibition at 6.25 µg/mL [2] was 81%.

Molecule `N#Cc1c(/C=C/c2ccco2)c2cc(Cl)ccc2oc1=O` has an inhibition at 10 µM [1] of 9%, an inhibition at 6.25 µg/mL [2] of 63% and an inhibition at 10 µM [3] of 0%.

Molecule `N#Cc1c(/C=C/c2c[nH]c3ccccc23)c2cc(Cl)ccc2oc1=O` has an inhibition at 10 µM [1] of 31% and an inhibition at 10 µM [3] of 0%.

For `CN(C)c1ccc(/C=C/c2c(C#N)c(=O)oc3ccc(Cl)cc23)cc1`, the inhibition at 10 µM [1] was 33%, the inhibition at 6.25 µg/mL [2] was 79% and the inhibition at 10 µM [3] was 0%.

For `COc1cccc(/C=C/c2c(C#N)c(=O)oc3ccc(Cl)cc23)c1`, the inhibition at 10 µM [1] was 73%, the inhibition at 6.25 µg/mL [2] was 31% and the inhibition at 10 µM [3] was 0%.
